Here are results for three molecules from ChEMBL document CHEMBL1136750, “Synthesis and evaluation of a novel nonsteroidal-specific endothelial cell proliferation inhibitor” (2003).

In assay [1] the test system is HUVEC. Put plainly: In vitro inhibition of primary human umbilical vein endothelial cell (HUVEC) proliferation at 10 uM. Type of assay: functional. Particulars: values are per cent of control. In short, it runs like this: (§1)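 bFGF-stimulated HUVEC proliferation; cells incubated with bFGF alone or with increasing compound concentrations. Cell counts remaining normalized: maximal bFGF response = 100%, wells without bFGF (starved) = 0%. Mean ± SEM, n = 11 or n = 5 depending on experiment.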

Assay [2] relates to HUVEC. Put plainly: In vitro inhibition of primary human umbilical vein endothelial cell (HUVEC) proliferation at 0.01 uM. Type of assay: functional. Particulars: values are per cent of control. The gist of the method: as §1
The test system of assay [3] is HUVEC. Put plainly: IIn vitro inhibition of primary human umbilical vein endothelial cell (HUVEC) proliferation at 0.1 uM. The settings on record: values are per cent of control. Type of assay: functional. In short, it runs like this:
as §1

In assay [4] the test system is HUVEC. As to the kind of experiment: In vitro inhibition of primary human umbilical vein endothelial cell (HUVEC) proliferation at 3 uM. In kind it is functional. The settings on record: values are per cent of control. In short, it runs like this: as §1
Assay [5] concerns HUVEC. As to the kind of experiment: In vitro inhibition of primary human umbilical vein endothelial cell (HUVEC) proliferation at 1 uM. Type of assay: functional. The settings on record: values are per cent of control. The gist of the method:
as §1

The target in assay [6] is Estrogen receptor beta (Homo sapiens) (UniProt Q92731). As to the kind of experiment: In vitro displacement of 0.5 nM [3H]E2 from human Estrogen receptor beta at 10 uM.
Estrogen receptor beta (Homo sapiens), sequence (Q92731 whole entry): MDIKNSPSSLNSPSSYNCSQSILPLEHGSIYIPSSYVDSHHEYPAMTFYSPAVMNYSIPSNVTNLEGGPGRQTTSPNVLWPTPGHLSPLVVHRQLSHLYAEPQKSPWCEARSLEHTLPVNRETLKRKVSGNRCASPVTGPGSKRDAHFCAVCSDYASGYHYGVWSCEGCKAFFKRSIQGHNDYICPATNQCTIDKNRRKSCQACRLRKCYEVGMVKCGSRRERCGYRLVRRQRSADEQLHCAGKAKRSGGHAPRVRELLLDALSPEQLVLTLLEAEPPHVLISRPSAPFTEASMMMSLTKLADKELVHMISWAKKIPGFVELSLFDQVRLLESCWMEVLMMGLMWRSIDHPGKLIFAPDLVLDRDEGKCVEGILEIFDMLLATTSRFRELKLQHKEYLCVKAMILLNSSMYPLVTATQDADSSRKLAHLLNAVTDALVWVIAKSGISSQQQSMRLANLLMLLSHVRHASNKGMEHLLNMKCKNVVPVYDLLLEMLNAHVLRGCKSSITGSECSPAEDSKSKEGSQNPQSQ

Consider `COc1ccc2c(c1)oc(=O)c1cc(C(C)=O)ccc12`, for which, in assay [1], the growth, % of control at 10 µM is 25%. The growth, % of control at 0.01 µM in assay [2] stood at 100%. This molecule registered a growth, % of control at 0.1 µM in assay [3] of 90%. In addition, the growth, % of control at 3 µM in assay [4] is 30%. Moreover, in assay [5], the growth, % of control at 1 µM amounted to 85%. The molecule further displayed a Binding in assay [6] of 100%.
Take `COc1cc2c(cc1O)CC[C@@H]1[C@@H]2CC[C@]2(C)[C@@H](O)CC[C@@H]12` [2-METHOXYESTRADIOL]: in assay [2], the growth, % of control at 0.01 µM came out at 100%. Besides, the growth, % of control at 0.1 µM in assay [3] was found to be 100%. Further, the growth, % of control at 3 µM in assay [4] was determined as 25%. Also, in assay [5], the growth, % of control at 1 µM was 60%. Besides, the Binding in assay [6] amounted to 25%.
Take `COc1cc2c(cc1O)oc(=O)c1cc(C(C)=O)ccc12`: the growth, % of control at 10 µM in assay [1] was determined as 10%. Moreover, the growth, % of control at 0.01 µM in assay [2] was 90%. For the same molecule, the growth, % of control at 0.1 µM in assay [3] stood at 100%. In addition, the growth, % of control at 3 µM in assay [4] worked out at 60%. Moreover, the growth, % of control at 1 µM in assay [5] is 85%. For the same molecule, the Binding in assay [6] is 90%.
